According to ChEMBL document CHEMBL3864176, “New Series of BPL Inhibitors To Probe the Ribose-Binding Pocket of Staphylococcus aureus Biotin Protein Ligase” (ACS Med Chem Lett, 2016):
Activity calls are given as the source filed them. The rule behind the calls is not given here.

Columns and labels:
Staphylococcus aureus [1] = experiment: Growth inhibition of Staphylococcus aureus RN4220 harboring pCN51 at 16 ug/ml measured every 30 mins for 16 hrs; type: functional
Outline: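 Cultures grown in medium with 16 μg/mL compound for 16 h; optical density read every 30 min and compared with nontreated controls. Part of a target-overexpression test of the BPL mechanism.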

[2] = Cytotoxicity against human HepG2 cells assessed as decrease in cell viability at 40 ug/ml after 24 to 48 hrs by WST-1 assay; type: toxicity, cell-based
Outline: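 Cultured HepG2 cells (ATCC HB-8065) exposed to compound at a single concentration of 40 μg/mL to assess cytotoxicity.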

Staphylococcus aureus [3] = experiment: Growth inhibition of Staphylococcus aureus ATCC 49775 after 16 to 20 hrs by microbroth dilution method relative to control; type: functional; design: concentration or dose not given beside the values
Outline: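 S. aureus ATCC 49775 cultured with compound; growth read spectrophotometrically at 600 nm 20 h post-treatment. Activity called where culture optical density fell by >40% relative to nontreated controls.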

Biotin--protein ligase = molecular target: T1, Biotin--protein ligase (Homo sapiens, UniProt P50747); experiment: Inhibition of human biotin protein ligase assessed as reduction in 3H-biotin incorporation into pyruvate carboxylase biotin domain after 10 mins by liquid scintillation counting analysis
T1 sequence (P50747 whole entry): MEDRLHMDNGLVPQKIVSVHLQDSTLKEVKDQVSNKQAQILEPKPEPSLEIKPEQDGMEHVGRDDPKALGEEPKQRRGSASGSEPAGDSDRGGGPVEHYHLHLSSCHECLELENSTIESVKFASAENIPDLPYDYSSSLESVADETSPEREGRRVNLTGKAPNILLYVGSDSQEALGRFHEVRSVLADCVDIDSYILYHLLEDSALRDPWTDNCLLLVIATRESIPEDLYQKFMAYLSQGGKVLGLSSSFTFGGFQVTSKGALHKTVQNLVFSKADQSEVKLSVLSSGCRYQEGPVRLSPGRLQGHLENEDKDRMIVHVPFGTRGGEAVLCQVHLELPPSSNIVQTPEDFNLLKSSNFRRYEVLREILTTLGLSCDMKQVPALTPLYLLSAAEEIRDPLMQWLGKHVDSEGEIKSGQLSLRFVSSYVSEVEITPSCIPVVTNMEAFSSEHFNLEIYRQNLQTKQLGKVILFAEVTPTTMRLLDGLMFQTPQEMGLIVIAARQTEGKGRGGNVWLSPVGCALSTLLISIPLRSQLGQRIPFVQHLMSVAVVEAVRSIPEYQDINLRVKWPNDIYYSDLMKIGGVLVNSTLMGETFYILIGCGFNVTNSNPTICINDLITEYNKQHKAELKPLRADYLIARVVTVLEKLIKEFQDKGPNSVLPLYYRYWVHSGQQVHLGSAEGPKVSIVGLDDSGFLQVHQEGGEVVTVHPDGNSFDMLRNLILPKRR
Outline: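 Recombinant human BPL; radiolabeled biotin transfer onto an acceptor protein measured with 100 μM compound included in the assay medium.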

[4] = Inhibition of Staphylococcus aureus biotin protein ligase assessed as reduction in 3H-biotin incorporation into Staphylococcus aureus pyruvate carboxylase biotin domain after 10 mins by liquid scintillation counting analysis
Outline: (§1)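 Recombinant S. aureus BPL; enzymatic incorporation of radiolabeled biotin onto an acceptor protein measured across varying inhibitor concentrations to give IC50. Ki calculated from IC50 assuming competitive inhibition versus biotin, using the known KM for biotin.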

[5] = Inhibition of Staphylococcus aureus C-terminal His6-tagged biotin protein ligase assessed as reduction in 3H-biotin incorporation into biotin domain of substrate; outline: as §1
[6] = Selectivity ratio of Ki for Staphylococcus aureus C-terminal His6-tagged biotin protein ligase to Ki for human C-terminal His6-tagged biotin protein ligase
Outline: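 Recombinant S. aureus and human BPLs; enzymatic incorporation of radiolabeled biotin onto an acceptor protein measured across varying compound concentrations. IC50 converted to Ki assuming competition with biotin, using the known biotin KM. Human enzyme tested with 100 μM compound in the assay.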

Row | Compound | growth inhibition (GI) (Staphylococcus aureus [1]) | Activity [2] [µg/mL] | growth inhibition (GI) (Staphylococcus aureus [3]) [%] | Ki (Biotin--protein ligase) [µM] | Ki [4] [nM] | Ki [5] [nM] | Ratio Ki [6]
1 | O=C1N[C@H]2[C@H](CS[C@H]2CCCCCc2cn(Cc3cccc(F)c3)nn2)N1 | Active | > 40 | >40 | > 16 | 280 |  | 
2 | CC(C)(C)c1ccc(Cn2cc(CCCCC[C@@H]3SC[C@@H]4NC(=O)N[C@@H]43)nn2)cc1 |  |  | >40 | > 16 | 1100 |  | 
3 | COc1ccccc1Cn1cc(CCCCC[C@@H]2SC[C@@H]3NC(=O)N[C@@H]32)nn1 |  |  |  | > 16 | 530 |  | 
4 | O=C1N[C@H]2[C@H](CS[C@H]2CCCCCc2cn(Cc3ccccc3O)nn2)N1 |  |  |  | > 16 | > 10000 |  | 
5 | O=C1N[C@H]2[C@H](CS[C@H]2CCCCCc2cn(Cc3ccc(Cl)cc3)nn2)N1 |  | > 40 | >40 | > 16 | 1100 |  | 
6 | Nc1ccc(Cn2cc(CCCCC[C@@H]3SC[C@@H]4NC(=O)N[C@@H]43)nn2)cc1 |  |  |  | > 16 | > 10000 |  | 
7 | O=C1N[C@H]2[C@H](CS[C@H]2CCCCCc2cn(Cc3ccccc3F)nn2)N1 |  |  |  | > 16 | > 10000 |  | 
8 | Cc1cccc(Cn2cc(CCCCC[C@@H]3SC[C@@H]4NC(=O)N[C@@H]43)nn2)c1 |  |  | >40 | > 16 | 710 |  | 
9 | O=C1N[C@H]2[C@H](CS[C@H]2CCCCCc2cn(Cc3cccc(Cl)c3)nn2)N1 |  | > 40 | >40 | > 16 | 390 |  | 
10 | O=C1N[C@H]2[C@H](CS[C@H]2CCCCCc2cn(Cc3ccc(F)c(F)c3)nn2)N1 |  |  |  | > 16 | > 10000 |  | 
11 | Cc1ccc2oc(=O)n(CCCCn3cc(CCCCC[C@@H]4SC[C@@H]5NC(=O)N[C@@H]54)nn3)c2c1 |  |  |  |  |  | 90 | > 1000
12 | O=C1N[C@H]2[C@H](CS[C@H]2CCCCCc2cn(Cc3ccc(C(=O)O)cc3)nn2)N1 |  |  |  | > 16 | 670 |  | 
13 | O=C1N[C@H]2[C@H](CS[C@H]2CCCCCc2cn(Cc3ccc(C(F)(F)F)cc3)nn2)N1 |  |  |  | > 16 | > 10000 |  | 
14 | O=C1N[C@H]2[C@H](CS[C@H]2CCCCCc2cn(Cc3cccc(O)c3)nn2)N1 |  |  |  | > 16 | > 10000 |  | 
15 | O=C1N[C@H]2[C@H](CS[C@H]2CCCCCc2cn(Cc3ccc(F)cc3)nn2)N1 |  | > 40 | >40 | > 16 | 600 |  | 
16 | O=C1N[C@H]2[C@H](CS[C@H]2CCCCCc2cn(Cc3cccc(I)c3)nn2)N1 |  |  |  | > 16 | > 10000 |  | 
17 | Nc1cccc(Cn2cc(CCCCC[C@@H]3SC[C@@H]4NC(=O)N[C@@H]43)nn2)c1 |  |  |  | > 16 | > 10000 |  | 
18 | O=C1N[C@H]2[C@H](CS[C@H]2CCCCCc2cn(Cc3ccccc3Br)nn2)N1 |  |  | >40 | > 16 | 960 |  | 
19 | O=C1N[C@H]2[C@H](CS[C@H]2CCCCCc2cn(Cc3cccc(C(F)(F)F)c3)nn2)N1 |  |  |  | > 16 | > 10000 |  | 
20 | Cc1ccc(Cn2cc(CCCCC[C@@H]3SC[C@@H]4NC(=O)N[C@@H]43)nn2)cc1 |  |  |  | > 16 | > 10000 |  | 
21 | COc1ccc(Cn2cc(CCCCC[C@@H]3SC[C@@H]4NC(=O)N[C@@H]43)nn2)cc1 |  |  |  | > 16 | > 10000 |  | 
22 | COc1cccc(Cn2cc(CCCCC[C@@H]3SC[C@@H]4NC(=O)N[C@@H]43)nn2)c1 |  |  |  | > 16 | 1100 |  | 
23 | Nc1ccccc1Cn1cc(CCCCC[C@@H]2SC[C@@H]3NC(=O)N[C@@H]32)nn1 | Active |  | >40 | > 16 | 1480 |  | 
24 | O=C1N[C@H]2[C@H](CS[C@H]2CCCCCc2cn(Cc3ccc(O)cc3)nn2)N1 |  |  |  | > 16 | 1590 |  | 
25 | O=C1N[C@H]2[C@H](CS[C@H]2CCCCCc2cn(Cc3ccccc3Cl)nn2)N1 |  |  |  | > 16 | > 10000 |  | 
26 | O=C1N[C@H]2[C@H](CS[C@H]2CCCCCc2cn(Cc3ccc(I)cc3)nn2)N1 |  |  | >40 | > 16 | 560 |  | 
